Tests used:
MDA-MB-231 = test: Antiproliferative activity against human MDA-MB-231 cells at 1 uM after 48 to 72 hrs by MTT assay relative to control; assay type: functional
Method in brief: (§1)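 Single-concentration screen in the MTT proliferation assay: log-phase cells seeded and allowed to adhere, exposed to compound at 1 µM for 48 h or 72 h, MTT added for 2-3 h, formazan dissolved in DMSO; percent inhibition versus control.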

MCF7 [1] = test: Antiproliferative activity against human MCF7 cells at 1 uM after 48 to 72 hrs by MTT assay relative to control; assay type: functional; method in brief: as §1
Raji [2] = test: Antiproliferative activity against human Raji cells at 1 uM after 48 to 72 hrs by MTT assay relative to control; assay type: functional; method in brief: as §1
NCI-H460 [3] = test: Antiproliferative activity against human H460 cells at 1 uM after 48 to 72 hrs by MTT assay relative to control; assay type: functional; method in brief: as §1
NCI-H460 [4] = test: Antiproliferative activity against human H460 cells after 48 to 72 hrs by MTT assay; assay type: functional, cell-based
Method in brief: (§2)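 Cells in log phase seeded and allowed to adhere, then exposed to graded compound concentrations for 48 h or 72 h; MTT added for a further 2-3 h, formazan dissolved in DMSO. IC50 taken from dose-response curves; mean ± SD of at least three independent experiments.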

MCF7 [5] = test: Antiproliferative activity against human MCF7 cells after 48 to 72 hrs by MTT assay; assay type: functional, cell-based; method in brief: as §2
Raji [6] = test: Antiproliferative activity against human Raji cells after 48 to 72 hrs by MTT assay; assay type: functional, cell-based; method in brief: as §2
A549/TR = test: Antiproliferative activity against human A549/TR cells after 48 to 72 hrs by MTT assay; assay type: functional, cell-based; method in brief: as §2
A549 = test: Antiproliferative activity against human A549 cells after 48 to 72 hrs by MTT assay; assay type: functional, cell-based; method in brief: as §2
A2780S = test: Antiproliferative activity against human A2780S cells after 48 to 72 hrs by MTT assay; assay type: functional, cell-based; method in brief: as §2
A2780/Taxol = test: Antiproliferative activity against human A2780T cells after 48 to 72 hrs by MTT assay; assay type: functional, cell-based; method in brief: as §2
[7] = Resistance index, ratio of IC50 for human A2780T cells to IC50 for human A2780S cells; assay type: functional
[8] = Resistance index, ratio of IC50 for human A549/TR cells to IC50 for human A549 cells; assay type: functional

| SMILES | inhibition at 1 µM (MDA-MB-231) | inhibition at 1 µM (MCF7 [1]) | inhibition at 1 µM (Raji [2]) | inhibition at 1 µM (NCI-H460 [3]) | IC50 (NCI-H460 [4]) | IC50 (MCF7 [5]) | IC50 (Raji [6]) | IC50 (A549/TR) | IC50 (A549) | IC50 (A2780S) | IC50 (A2780/Taxol) | Ratio IC50 [7] | Ratio IC50 [8] |
| --- | --- | --- | --- | --- | --- | --- | --- | --- | --- | --- | --- | --- | --- |
| N#Cc1cccc(COc2cccc(/C=N/NC(=O)c3cc4c(cn3)[nH]c3ccccc34)c2)c1 | 21.9% | 17.9% | 24.1% | 12.8% | – | – | – | – | – | – | – | – | – |
| O=C(N/N=C/c1cccc(OCc2ccc(Br)cc2)c1)c1cc2c(cn1)[nH]c1ccccc12 | 31.8% | 50.4% | 58.7% | 52.8% | 2.42 µM | 7.22 µM | 6.74 µM | – | – | – | – | – | – |
| COc1ccc(/C=N/NC(=O)c2cc3c(cn2)[nH]c2ccccc23)cc1OCc1ccccc1 | 22.2% | -6.31% | 25.8% | 20.7% | – | – | – | – | – | – | – | – | – |
| O=C(N/N=C/c1cccc(OCc2ccc(Cl)cc2)c1)c1cc2c(cn1)[nH]c1ccccc12 | 30.7% | 24.3% | 56.7% | 40.4% | 5.02 µM | 8.62 µM | 5.02 µM | – | – | – | – | – | – |
| O=C(N/N=C/c1cccc(Oc2ccccc2)c1)c1cc2c(cn1)[nH]c1ccccc12 | 6.76% | -18.6% | 2.06% | 22.1% | – | – | – | – | – | – | – | – | – |
| O=C(N/N=C/c1cccc(OCc2ccccc2Cl)c1)c1cc2c(cn1)[nH]c1ccccc12 | 28.6% | 36.2% | 56.3% | 45.4% | 1.27 µM | 2.32 µM | 3.02 µM | – | – | – | – | – | – |
| CC[C@]1(O)C[C@@H]2CN(CCc3c([nH]c4ccccc34)[C@@](C(=O)OC)(c3cc4c(cc3OC)N(C)[C@H]3[C@@](O)(C(=O)OC)[C@H](OC(C)=O)[C@]5(CC)C=CCN6CC[C@]43[C@@H]65)C2)C1 [VINBLASTINE] | – | – | – | – | – | – | – | 0.248 µM | 0.0195 µM | 0.0157 µM | 16.9 µM | 1073.76 | 12.72 |
| O=C(N/N=C/c1cccc(OCc2ccccc2F)c1)c1cc2c(cn1)[nH]c1ccccc12 | 24.7% | 46.2% | 54.3% | 43.2% | 1.36 µM | 6.5 µM | 2.94 µM | – | – | – | – | – | – |
| Cc1cccc(COc2cccc(/C=N/NC(=O)c3cc4c(cn3)[nH]c3ccccc34)c2)c1 | 22.7% | 26.3% | 33.2% | 27.4% | – | – | – | – | – | – | – | – | – |
| O=C(N/N=C/c1cccc(OCc2ccc(F)cc2)c1)c1cc2c(cn1)[nH]c1ccccc12 | 27.2% | 23.6% | 48% | 29.7% | – | – | – | – | – | – | – | – | – |
| CN(Cc1ccccc1)Cc1nnc(-c2cc3c(cn2)[nH]c2ccccc23)o1 | -3.26% | -1.84% | 16.3% | 3.74% | – | – | – | – | – | – | – | – | – |
| O=C(N/N=C/c1cccc(OCc2ccc([N+](=O)[O-])cc2)c1)c1cc2c(cn1)[nH]c1ccccc12 | 20.2% | 32.8% | 56.7% | 38.4% | 1.04 µM | 8.3 µM | 3.02 µM | – | – | – | – | – | – |
| COC(=O)c1ccc(COc2cccc(/C=N/NC(=O)c3cc4c(cn3)[nH]c3ccccc34)c2)cc1 | 31.8% | 56.4% | 63.8% | 25.9% | 1.17 µM | 1.64 µM | 3.88 µM | – | – | – | – | – | – |
| Cc1ccc(COc2cccc(/C=N/NC(=O)c3cc4c(cn3)[nH]c3ccccc34)c2)cc1 | 28.7% | 53.5% | 45% | 29.2% | 2.18 µM | 5.24 µM | 4.06 µM | – | – | – | – | – | – |
| O=C(N/N=C/c1ccc(-c2ccccc2)cc1)c1cc2c(cn1)[nH]c1ccccc12 | 29.3% | 36.6% | 62.5% | 44.3% | 3.64 µM | 4.56 µM | 1.04 µM | – | – | – | – | – | – |

— ChEMBL document CHEMBL4152257, “Discovery of novel β-carboline/acylhydrazone hybrids as potent antitumor agents and overcome drug resistance” (Eur J Med Chem, 2018)
